# Reference: ChEMBL document CHEMBL1255405 (Antimicrob Agents Chemother, 2010)
# What was measured:
# Homo sapiens [1] = experiment: Peripheral compartment volume of distribution in Papua new Guinean women in second or third trimester of pregnancy using pharmacokinetic base model at 450 mg/day, po administered as three divided doses in presence of sulfadoxine-pyrimethamine by HPLC method; format: ADME, organism-based; details: in vivo
# How it was run: (§1)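 Papua New Guinean women in the second or third trimester of pregnancy (n=30) and age-matched nonpregnant women (n=30) took CQ 450 mg (8.5 mg/kg/day) as whole tablets with water once daily for 3 days, plus single-dose sulfadoxine-pyrimethamine, without fasting. Plasma was sampled from baseline to 72 h and on days 7–42. CQ and DECQ were measured by HPLC (UV 340 nm) and analysed by population PK modelling, with weight-allometric scaling expressed relative to F.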
# [2] = Cmax in Papua new Guinean pregnant women at 450 mg/day, po administered as three divided doses by HPLC method; format: ADME, organism-based; design: dose 450 mg/day, route oral; details: female, human, in vivo
# How it was run: (§2)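 Simulated values, not observed data. Final population PK model parameters were applied in NONMEM to hypothetical pregnant and nonpregnant women (n=1,000 each) generated with mvtnorm, with covariates such as weight drawn from the original subjects. Cmax, Tmax and AUC0-∞ of CQ and DECQ were derived for a range of plausible CQ regimens.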
# Homo sapiens [3] = experiment: Peripheral compartment volume of distribution in Papua new Guinean women in second or third trimester of pregnancy using pharmacokinetic final covariate model assessed as monodesethychloroquine at 450 mg/day, po administered as three divided doses in presence of sulfadoxine-pyrimethamine by HPLC method; format: ADME, organism-based; details: in vivo; how it was run: as §1
# Homo sapiens [4] = experiment: Central compartment volume of distribution in Papua new Guinean women in second or third trimester of pregnancy using pharmacokinetic base model at 450 mg/day, po administered as three divided doses in presence of sulfadoxine-pyrimethamine by HPLC method; format: ADME, organism-based; details: in vivo; how it was run: as §1
# [5] = Apparent oral clearance in Papua new Guinean women in second or third trimester of pregnancy using pharmacokinetic base model at 450 mg/day, po administered as three divided doses in presence of sulfadoxine-pyrimethamine by HPLC method; format: ADME, organism-based; details: female, human, in vivo; how it was run: as §1
# [6] = Cmax in women at 450 mg/day, po administered as three divided doses by HPLC method; format: ADME, organism-based; design: dose 450 mg/day, route oral; details: female, human, in vivo; how it was run: as §2
# Homo sapiens [7] = experiment: AUC (0 to infinity) in Papua new Guinean pregnant women assessed as monodesethychloroquine at 750 mg/day, po administered as three divided doses by HPLC method; format: ADME, organism-based, Plasma; design: dose 750 mg/day, time infinity, route oral; details: in vivo; how it was run: as §2
# [8] = AUC (0 to infinity) in women at 450 mg/day, po administered as three divided doses by HPLC method; format: ADME, organism-based; design: dose 450 mg/day, time infinity, route oral; details: female, human, plasma; how it was run: as §1
# [9] = AUC (0 to infinity) in Papua new Guinean pregnant women at 750 mg/day, po administered as three divided doses by HPLC method; format: ADME, organism-based; design: dose 750 mg/day, route oral, time infinity; details: female, human, plasma; how it was run: as §2
# [10] = Apparent oral clearance in Papua new Guinean women in second or third trimester of pregnancy using pharmacokinetic final covariate model at 450 mg/day, po administered as three divided doses in presence of sulfadoxine-pyrimethamine by HPLC method; format: ADME, organism-based; details: female, human, in vivo; how it was run: as §1
# Homo sapiens [11] = experiment: AUC (0 to infinity) in women assessed as monodesethychloroquine at 450 mg/day, po administered as three divided doses by HPLC method; format: ADME, organism-based, Plasma; design: dose 450 mg/day, route oral, time infinity; details: in vivo; how it was run: as §1
# [12] = AUC (0 to infinity) in Papua new Guinean pregnant women at 600 mg/day, po administered as three divided doses by HPLC method; format: ADME, organism-based; design: dose 600 mg/day, time infinity, route oral; details: female, human, plasma; how it was run: as §2
# [13] = Cmax in Papua new Guinean pregnant women at 600 mg/day, po administered as three divided doses by HPLC method; format: ADME, organism-based; design: dose 600 mg/day, route oral; details: female, human, in vivo; how it was run: as §2
# Homo sapiens [14] = experiment: Peripheral compartment volume of distribution in Papua new Guinean women in second or third trimester of pregnancy using pharmacokinetic final covariate model at 450 mg/day, po administered as three divided doses in presence of sulfadoxine-pyrimethamine by HPLC method; format: ADME, organism-based; details: in vivo; how it was run: as §1
# Homo sapiens [15] = experiment: Central compartment volume of distribution in Papua new Guinean women in second or third trimester of pregnancy using pharmacokinetic final covariate model assessed as monodesethychloroquine at 450 mg/day, po administered as three divided doses in presence of sulfadoxine-pyrimethamine by HPLC method; format: ADME, organism-based; details: in vivo; how it was run: as §1
# Homo sapiens [16] = experiment: Cmax in Papua new Guinean pregnant women assessed as monodesethychloroquine at 450 mg/day, po administered as three divided doses by HPLC method; format: ADME, organism-based; design: dose 450 mg/day, route oral; details: in vivo; how it was run: as §2
# Homo sapiens [17] = experiment: AUC (0 to infinity) in Papua new Guinean pregnant women assessed as monodesethychloroquine at 600 mg/day, po administered as three divided doses by HPLC method; format: ADME, organism-based, Plasma; design: dose 600 mg/day, time infinity, route oral; details: in vivo; how it was run: as §2
# Homo sapiens [18] = experiment: Central compartment volume of distribution in Papua new Guinean women in second or third trimester of pregnancy using pharmacokinetic final covariate model at 450 mg/day, po administered as three divided doses in presence of sulfadoxine-pyrimethamine by HPLC method; format: ADME, organism-based; details: in vivo; how it was run: as §1
# [19] = AUC (0 to infinity) in Papua new Guinean pregnant women at 450 mg/day, po administered as three divided doses by HPLC method; format: ADME, organism-based; design: dose 450 mg/day, time infinity, route oral; details: female, human, plasma; how it was run: as §1
# [20] = Cmax in Papua new Guinean pregnant women at 750 mg/day, po administered as three divided doses by HPLC method; format: ADME, organism-based; design: dose 750 mg/day, route oral; details: female, human, in vivo; how it was run: as §2
# Homo sapiens [21] = experiment: Cmax in Papua new Guinean pregnant women assessed as monodesethychloroquine at 750 mg/day, po administered as three divided doses by HPLC method; format: ADME, organism-based; design: dose 750 mg/day, route oral; details: in vivo; how it was run: as §2
# Homo sapiens [22] = experiment: AUC (0 to infinity) in Papua new Guinean pregnant women assessed as monodesethychloroquine at 450 mg/day, po administered as three divided doses by HPLC method; format: ADME, organism-based, Plasma; design: dose 450 mg/day, route oral, time infinity; details: in vivo; how it was run: as §1
# Homo sapiens [23] = experiment: Central compartment volume of distribution in Papua new Guinean women in second or third trimester of pregnancy using pharmacokinetic base model assessed as monodesethychloroquine at 450 mg/day, po administered as three divided doses in presence of sulfadoxine-pyrimethamine by HPLC method; format: ADME, organism-based; details: in vivo; how it was run: as §1
# Homo sapiens [24] = experiment: Cmax in Papua new Guinean pregnant women assessed as monodesethychloroquine at 600 mg/day, po administered as three divided doses by HPLC method; format: ADME, organism-based; design: dose 600 mg/day, route oral; details: in vivo; how it was run: as §2
# Homo sapiens [25] = experiment: Cmax in women assessed as monodesethychloroquine at 450 mg/day, po administered as three divided doses by HPLC method; format: ADME, organism-based; design: dose 450 mg/day, route oral; details: in vivo; how it was run: as §2
# Homo sapiens [26] = experiment: Peripheral compartment volume of distribution in Papua new Guinean women in second or third trimester of pregnancy using pharmacokinetic base model assessed as monodesethychloroquine at 450 mg/day, po administered as three divided doses in presence of sulfadoxine-pyrimethamine by HPLC method; format: ADME, organism-based; details: in vivo; how it was run: as §1
compound,measurement,setting,value
CCN(CC)CCCC(C)Nc1ccnc2cc(Cl)ccc12 (stereo unspecified) [CHLOROQUINE],Vp/F,Homo sapiens [1],5200 L
same,Cmax,[2],296 ng/mL
same,Vp/F,Homo sapiens [3],840 L
same,Vc/F,Homo sapiens [4],4160 L
same,CL/F,[5],568 mL/min
same,Cmax,[6],376 ng/mL
same,AUC,Homo sapiens [7],39793 ng·h/mL
same,AUC(0-inf),[8],50000 ng·h/mL
same,AUC(0-inf),[9],59400 ng·h/mL
same,CL/F,[10],488 mL/min
same,AUC,Homo sapiens [11],41255 ng·h/mL
same,AUC(0-inf),[12],47500 ng·h/mL
same,Cmax,[13],395 ng/mL
same,Vp/F,Homo sapiens [14],5190 L
same,Vc/F,Homo sapiens [15],40 L
same,Cmax,Homo sapiens [16],139 ng/mL
same,AUC,Homo sapiens [17],31835 ng·h/mL
same,Vc/F,Homo sapiens [18],4220 L
same,AUC(0-inf),[19],35700 ng·h/mL
same,Cmax,[20],494 ng/mL
same,Cmax,Homo sapiens [21],232 ng/mL
same,AUC,Homo sapiens [22],23876 ng·h/mL
same,Vc/F,Homo sapiens [23],39.9 L
same,Cmax,Homo sapiens [24],185 ng/mL
same,Cmax,Homo sapiens [25],186 ng/mL
same,Vp/F,Homo sapiens [26],812 L
